In brackets after ≈: the same amount, converted by molar mass. Activity calls are given as the source filed them. The calls are words filed in the database; no cut-off is given here.
Key:
[1] = Inhibition of ribosome nascent peptide exit tunnel in Escherichia coli S30 extract assessed as inhibition of prokaryotic translation in presence of amino acids incubated for 20 mins by luciferase reporter gene assay
Procedure, shortened: (§1)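 E. coli S30 cell-free extract with all amino acids, preincubated with compound for 20 min at room temperature. Luciferase control template added, translation run 60 min at 37 °C, then stopped by 5 min on ice. Luminescence was read after luciferin addition. IC50 from nonlinear fit, triplicate, normalized to vehicle control.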

[2] = Binding affinity to ribosome nascent peptide exit tunnel in rabbit reticulocyte extract assessed as inhibition of eukaryotic translation in presence of amino acids incubated for 20 mins by luciferase reporter gene assay; parameters: species or system Oryctolagus cuniculus
Procedure, shortened: as §1, with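 “Nuclease-treated rabbit reticulocyte lysate” for “E. coli S30 cell-free extract”, “90” for “60”, “30” for “37”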

[3] = system: Staphylococcus aureus; test: Antibacterial activity against Staphylococcus aureus ATCC 29213 assessed as inhibition of bacterial growth after 18 hrs by liquid microdilution method; assay type: functional; settings: ATCC 29213, 18 h
Procedure, shortened: (§2)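 Liquid microdilution. Overnight 37 °C cultures, E. coli ATCC 27856 in LB and S. aureus ATCC 29213 in TSB, diluted 1:1000 in the same medium and exposed to compound. Growth was taken from OD600 before and after 18 h at 37 °C. MIC50 is the read-out. Triplicate, normalized to an internal vehicle control.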

[4] = system: Staphylococcus aureus; test: Antibacterial activity against Staphylococcus aureus ATCC 29213 assessed as inhibition of bacterial growth after 18 hrs in presence of 50% bovine serum by liquid microdilution method; assay type: functional; settings: ATCC 29213, 18 h
Procedure, shortened: (§3)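 S. aureus ATCC 29213 overnight culture (37 °C) diluted 1:1000 in 50% bovine serum/broth and run by liquid microdilution. Growth was taken from OD600 change over 18 h at 37 °C to give MIC50, in triplicate against a vehicle control. The enhancement ratio is MIC50 without serum divided by MIC50 with serum.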

[5] = system: Staphylococcus aureus; test: Ratio of MIC50 for Staphylococcus aureus ATCC 29213 in absence of 50% bovine serum to MIC50 for Staphylococcus aureus ATCC29213 in presence of 50% bovine serum; assay type: functional; procedure, shortened: as §3
[6] = system: Staphylococcus aureus; test: Antibacterial activity against Erm+ methicillin-resistant Staphylococcus aureus ATCC 33591 assessed as inhibition of bacterial growth after 18 hrs by liquid microdilution method; assay type: functional
Procedure, shortened: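 MRSA grown overnight at 37 °C in Nutrient broth, diluted 1:1000 in the same medium, then plated with the compounds. Growth was judged by comparing OD600 before and after 18 h at 37 °C. MIC50 was taken by liquid microdilution. Vancomycin was the positive control. Each compound was run in triplicate and standardized against an internal vehicle control.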

[7] = system: Escherichia coli; test: Antibacterial activity against Escherichia coli ATCC 27856 assessed as inhibition of bacterial growth after 18 hrs by liquid microdilution method; assay type: functional; settings: ATCC 27856, 18 h; procedure, shortened: as §2
[8] = system: Escherichia coli; test: Inhibition of ribosome nascent peptide exit tunnel in Escherichia coli S30 extract assessed as inhibition of prokaryotic translation in presence of amino acids incubated for 20 mins by luciferase reporter gene assay relative to azithromycin

SMILES	IC50 [1] [nM]	IC50 [2] [nM]	MIC50 [3] [µg/mL]	MIC50 [4] [µg/mL]	Ratio [5]	MIC50 [6]	MIC50 [7] [µg/mL]	fold change (FC) [8]
CC[C@H]1OC(=O)[C@H](C)[C@@H](O[C@H]2C[C@@](C)(OC)[C@@H](O)[C@H](C)O2)[C@H](C)[C@@H](O[C@@H]2O[C@H](C)C[C@H](N(C)C)[C@H]2O)[C@](C)(O)C[C@@H](C)CN(CCCCc2cn(CCc3cn(C)c4ccccc34)nn2)[C@H](C)[C@@H](O)[C@]1(C)O	227	> 250000	1.56 (≈ 1.54 µM)	0.16	10	inactive	128 (≈ 126 µM)	
CC[C@H]1OC(=O)[C@H](C)[C@@H](O[C@H]2C[C@@](C)(OC)[C@@H](O)[C@H](C)O2)[C@H](C)[C@@H](O[C@@H]2O[C@H](C)C[C@H](N(C)C)[C@H]2O)[C@](C)(O)C[C@@H](C)CN(CCCCc2cn(CCn3ccc4cc(OC)ccc43)nn2)[C@H](C)[C@@H](O)[C@]1(C)O	238	> 250000	1.56 (≈ 1.51 µM)	0.16	10	inactive	16 (≈ 15.5 µM)	
CC[C@H]1OC(=O)[C@H](C)[C@@H](O[C@H]2C[C@@](C)(OC)[C@@H](O)[C@H](C)O2)[C@H](C)[C@@H](O[C@@H]2O[C@H](C)C[C@H](N(C)C)[C@H]2O)[C@](C)(O)C[C@@H](C)CN(CCCCc2cn(CCc3c[nH]c4ccccc34)nn2)[C@H](C)[C@@H](O)[C@]1(C)O	540	> 250000	0.78 (≈ 0.779 µM)	0.078	10	inactive	16 (≈ 16 µM)	
CC[C@H]1OC(=O)[C@H](C)[C@@H](O[C@H]2C[C@@](C)(OC)[C@@H](O)[C@H](C)O2)[C@H](C)[C@@H](O[C@@H]2O[C@H](C)C[C@H](N(C)C)[C@H]2O)[C@](C)(O)C[C@@H](C)CN(CCCCc2cn(CCn3ccc4cc([N+](=O)[O-])ccc43)nn2)[C@H](C)[C@@H](O)[C@]1(C)O	811	> 250000	1.56 (≈ 1.49 µM)	0.63	2.5	inactive	16 (≈ 15.3 µM)	
CC[C@H]1OC(=O)[C@H](C)[C@@H](O[C@H]2C[C@@](C)(OC)[C@@H](O)[C@H](C)O2)[C@H](C)[C@@H](O[C@@H]2O[C@H](C)C[C@H](N(C)C)[C@H]2O)[C@](C)(O)C[C@@H](C)CN(Cc2ccc(-c3cn(CCN4CCc5ccccc54)nn3)cc2)[C@H](C)[C@@H](O)[C@]1(C)O	555	> 250000	1.56 (≈ 1.5 µM)	0.78	2	inactive	64 (≈ 61.7 µM)	
CC[C@H]1OC(=O)[C@H](C)[C@@H](O[C@H]2C[C@@](C)(OC)[C@@H](O)[C@H](C)O2)[C@H](C)[C@@H](O[C@@H]2O[C@H](C)C[C@H](N(C)C)[C@H]2O)[C@](C)(O)C[C@@H](C)CN(CCCCc2cn(CCn3ccc4ccccc43)nn2)[C@H](C)[C@@H](O)[C@]1(C)O	128	> 250000	1.56 (≈ 1.56 µM)	0.16	10	inactive	64 (≈ 63.9 µM)	2.3
CC[C@H]1OC(=O)[C@H](C)[C@@H](O[C@H]2C[C@@](C)(OC)[C@@H](O)[C@H](C)O2)[C@H](C)[C@@H](O[C@@H]2O[C@H](C)C[C@H](N(C)C)[C@H]2O)[C@](C)(O)C[C@@H](C)CN(Cc2ccc(-c3cn(CCc4cn(C)c5ccccc45)nn3)cc2)[C@H](C)[C@@H](O)[C@]1(C)O	641	> 250000	6.25 (≈ 5.96 µM)	1.56	4	inactive	128 (≈ 122 µM)	

From ChEMBL document CHEMBL3600351, “Exploiting translational stalling peptides in an effort to extend azithromycin interaction within the prokaryotic ribosome nascent peptide exit tunnel” (Bioorg Med Chem, 2015)
